An excerpt weighted towards active compounds, which were near 3.1% of everything screened.
GPR7 antagonist: blocks human GPR7 receptor signaling. hit rate 1.1% among 290,000. inhibition, % at 4.4 µM. P48145. GPR7-expressing cells, fluorescence antagonist assay; in the data active means inhibition above about 16%, passing the limit was not always enough;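 further: cells stimulated with the agonist NPW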
Target sequence (P48145 whole entry, looked up): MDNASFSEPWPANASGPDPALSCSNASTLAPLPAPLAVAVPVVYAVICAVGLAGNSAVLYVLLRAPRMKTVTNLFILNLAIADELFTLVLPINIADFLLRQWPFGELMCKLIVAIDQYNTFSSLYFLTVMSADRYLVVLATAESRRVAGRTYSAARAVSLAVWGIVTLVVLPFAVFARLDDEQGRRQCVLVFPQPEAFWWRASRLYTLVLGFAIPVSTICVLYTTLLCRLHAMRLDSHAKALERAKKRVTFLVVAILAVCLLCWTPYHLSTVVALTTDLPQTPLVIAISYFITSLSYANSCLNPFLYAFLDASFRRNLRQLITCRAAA
GalR3 antag: human GalR3 antagonism. HEK293 GalR3-CNG cAMP membrane potential fluorescence; galR3 body fused to GalR1 C-terminus. inhibition, % at 3 µM. O60755. hit rate 0.44% among 360,000;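 active means inhibition above the screen-wide average plus 3 SD, cut at about 13% in these data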;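 further: forskolin and galanin both at EC90 stimulate the cells; cAMP rise reported by CNG channel membrane potential dye signal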
Target sequence (O60755 1-299 limits assumed): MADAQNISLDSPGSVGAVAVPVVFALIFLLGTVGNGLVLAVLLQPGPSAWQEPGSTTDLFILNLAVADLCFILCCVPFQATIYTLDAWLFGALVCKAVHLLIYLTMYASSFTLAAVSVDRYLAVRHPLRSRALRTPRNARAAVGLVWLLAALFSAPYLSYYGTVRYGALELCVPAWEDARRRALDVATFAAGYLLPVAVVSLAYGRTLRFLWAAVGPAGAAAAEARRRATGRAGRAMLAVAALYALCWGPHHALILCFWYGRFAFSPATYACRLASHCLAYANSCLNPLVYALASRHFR
OX1R antag-1: OX1R (human) antagonism | O43613 | OX1R-expressing cells, FRET antagonist read-out | inhibition, % at 6.6 µM | hit rate 1.8% among 330,000; in the data active means inhibition mostly above about 38%, no sharp cut-off; inactive means mostly below about 40%
CHO parental Ca: counter-screen for OX1R antagonists: effect in parental CHO cells. parental CHO-K1, ATP-induced calcium, Fluo-8 fluorescence. inhibition, % at 5.6 µM. hit rate 0.63% among 330,000;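 active means inhibition above that plate's mean sample inhibition plus 3 SD, cut at about 26% in these data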
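Assay system: untransfected parental CHO cell line. Also added: ATP agonist challenge. Dosing: one dose, 5.6 µM nominal. Measured by: Fluo-8 fluorescence. Read-out: % inhibition. Benchmarks: ATP wells versus no-ATP DMSO wells. Repeats: no replicates.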
OX1R antag-2: human HCRTR1 antagonism | O43613 | CHO/OX1R cells, Fluo-8 calcium fluorescence, orexin A | inhibition, % at 5 µM | hit rate 0.43% among 330,000 | AID 434989;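 active means inhibition above its plate's threshold, mean inhibition of all tested compounds on the plate plus 3 SD, cut at about 37% in these data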
GalR3 conf: GalR3 (human) antagonism, confirmation | HEK293 GalR3 CNG cAMP biosensor, membrane potential fluorescence; galR3 fused to GalR1 carboxy tail; challenged with forskolin and galanin at EC90 | shares compounds with GalR3 antag | hit rate 59% among 1,600 | inhibition, % at 3 µM;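 active means inhibition above the primary screen's cutoff, the mean inhibition of all screened compounds plus 3 SD, cut at about 13% in these data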
CNG parental: acts as nonspecific agonist in parental HEK-CNG cells; activation, % at 3 µM; hit rate 10% among 1,600; shares compounds with GalR3 antag; HEK293-CNG parental cells, cAMP membrane potential fluorescence; normalised: DMSO wells 0%, forskolin wells 100%; in the data active means activation above about 1.3%
Large screens that a line does not name were inactive (follow-up assays come after a bar, where shown); ! = a repeat was not active.

COc1ccc(Cl)cc1NC(=O)c1cc(-c2cc(C)ccc2O)n[nH]1	none
Nc1cc(-c2ccc(Br)cc2)nn1Cc1ccccc1	GalR3 antag 61 (no result: OX1R antag-1, CHO parental Ca, OX1R antag-2) | GalR3 conf 103 | CNG parental inactive
CCCCCCCCn1c2c(c(=N)c3ccccc31)CCC2	GPR7 antagonist 66.8, GalR3 antag 44.1 (no result: OX1R antag-1, CHO parental Ca, OX1R antag-2) | GalR3 conf 62.2 | CNG parental 10.6
O=C(Nc1ccc(Cl)cc1)c1ccc(CN2CCc3ccccc3C2)cc1	GalR3 antag 107.5 | GalR3 conf 102.2 | CNG parental inactive
Cc1cc(C)n2[nH]c(=O)c(N=Nc3cccc(Cl)c3)c2n1	none
CCc1cccc(NC(=O)COC(=O)CSc2ccc(C)cc2)c1	none (no result: GPR7 antagonist, OX1R antag-1, CHO parental Ca, OX1R antag-2)
Cc1ccc(-c2cc(=O)c3cc(F)ccc3[nH]2)cc1	none
CCOC(=O)N1CCN(C(=O)C[C@H]2C[C@@]3(C(=O)OC)C(=C[C@H](C(C)(C)C)O[C@@H]3C)N(CCC3=CCCCC3)C2=O)CC1	none (no result: GPR7 antagonist, OX1R antag-1, CHO parental Ca, OX1R antag-2)
COc1ccc(NC(=O)C(=S)N2CCCC2)cc1	GalR3 antag 16 | GalR3 conf inactive | CNG parental inactive
CC(C)(C)C(=O)NC1CC2CCCC(C1)N2C(=O)Nc1ccccc1 (configuration not stated)	none
O=C(Nc1cccc(Cl)c1)O/N=C\c1ccncc1	none
Cc1ccccc1S(=O)(=O)/N=C(/c1ccccc1)N1CCOCC1	GalR3 antag 13.8 | GalR3 conf inactive | CNG parental inactive
COC(=O)CNC(=O)CN1c2cccc3cccc(c23)S1(=O)=O	GalR3 antag 13 | GalR3 conf inactive | CNG parental inactive
CCO[C@@H]1OC(C(N)=O)=C[C@H](c2ccc(C(F)(F)F)cc2)[C@H]1CCCO	GalR3 antag 16 | GalR3 conf inactive | CNG parental inactive
O=C(CCS(=O)(=O)c1ccccc1)Nc1ncc([N+](=O)[O-])s1	none
COC(=O)C1CCN(Cc2ccc(OCCCN3CCN(c4ccc([N+](=O)[O-])cc4)CC3)cc2)CC1	GalR3 antag 13.4 | GalR3 conf 114.4 | CNG parental 3.1
Cc1nnc(NC(=O)C(C)Sc2nnc(CCNC(=O)c3ccccc3F)n2C)s1 (configuration not stated)	GalR3 antag 13 | GalR3 conf inactive | CNG parental inactive
CCN1/C(=C/c2ccc3ccccc3[n+]2CCCS(=O)(=O)[O-])C=Cc2cc(C)ccc21	none (no result: OX1R antag-1, CHO parental Ca, OX1R antag-2)
COCCn1c(=O)[nH]c(=O)c2c1nc(-c1cc(Br)c3c(c1)OCO3)n2Cc1ccccc1	GalR3 antag 15 | GalR3 conf 16 | CNG parental inactive
O=C(NCc1ccco1)Nc1ccc(Br)cc1	none
NS(=O)(=O)c1cccc(NC(=O)COC(=O)CC2Sc3ccccc3NC2=O)c1 (configuration not stated)	none (no result: GPR7 antagonist)
CC1(CSc2ccccc2)CC(=O)N1 (configuration not stated)	GalR3 antag 21 (no result: GPR7 antagonist, OX1R antag-1, CHO parental Ca, OX1R antag-2) | GalR3 conf 29 | CNG parental inactive
COc1ccc(C(=O)NCC(=O)NCC(=O)OCc2ccc(Br)cc2)cc1	none
OCC(CCc1c[nH]c2ccccc12)c1c[nH]c2ccccc12 (configuration not stated)	none (no result: GPR7 antagonist, OX1R antag-1, CHO parental Ca, OX1R antag-2)
Cc1ccc(NC(=O)C(C)OC(=O)c2nc(Cl)ccc2Cl)cc1S(=O)(=O)N1CCOCC1 (configuration not stated)	none (no result: GPR7 antagonist, OX1R antag-1, CHO parental Ca, OX1R antag-2)
CC1CCN(C(=O)Cn2c3ccccc3c3nc4n(c(=O)c32)CCCS4)CC1	none
CCN(CC)c1ccc(/C=C(/C#N)C(=O)NC(C)C)o1	GalR3 antag 12.9 | GalR3 conf inactive | CNG parental inactive
CC(=O)Nc1cccc(OCc2c(F)cccc2Cl)c1	none
CCS(=O)c1ccccc1C(=O)OCC(=O)Nc1cccc(S(=O)(=O)N2CCCCC2)c1 (configuration not stated)	GalR3 antag 92 (no result: GPR7 antagonist) | GalR3 conf 96 | CNG parental inactive
O=C(N[C@H](C(=O)N1CCC[C@H]1C(=O)NC1CCCC1)c1ccccc1)C1CCCC1	none (no result: GPR7 antagonist, OX1R antag-1, CHO parental Ca, OX1R antag-2)
COc1ccc(CN2CCN(C(=O)Cn3nc(C(=O)O)c4ccccc4c3=O)CC2)cc1F	none
Cc1nc2sc(C#N)c(N)c2c2c1CCCC2	GalR3 antag 26.9 | GalR3 conf 34.4 | CNG parental inactive
Cc1cc(O)c(-c2cc(C(=O)Nc3cccnc3)[nH]n2)cc1C	none
O=C(O)/C=C/C(=O)c1ccc2c(c1)CCc1ccccc1-2	GalR3 antag 25 (no result: GPR7 antagonist) | GalR3 conf 16 | CNG parental inactive
Nc1oc2ccccc2c1C(=O)Cc1ccccc1O[C@@H]1O[C@H](CO)[C@@H](O)[C@H](O)[C@H]1O	GalR3 antag 15.7 (no result: GPR7 antagonist) | GalR3 conf inactive | CNG parental inactive
Cc1cccc(-c2cc3nc(C)cc(N4CC(C)CC(C)C4)n3n2)c1 (configuration not stated)	none
COc1ccc(C2=Nn3c(nnc3-c3ccccc3C(F)(F)F)SC2)cc1OC1CCOC1 (configuration not stated)	GalR3 antag 15 (no result: GPR7 antagonist) | GalR3 conf 17 | CNG parental inactive
CCOc1ccc(Br)cc1S(=O)(=O)N1CCC(C(N)=O)CC1	GalR3 antag 18 | GalR3 conf inactive | CNG parental inactive
O=C(CN1CCCC1c1cccs1)Nc1cc(S(=O)(=O)N2CCCC2)ccc1Cl (configuration not stated)	none (no result: GPR7 antagonist)
Nc1cc(=O)[nH]c(SCC(=O)NCC2CCCO2)n1 (configuration not stated)	GalR3 antag 13 | GalR3 conf inactive | CNG parental inactive
CC(C)c1ccc(N=Cc2c(O)c3ccccc3oc2=O)cc1	none
Cc1cccn2c(=O)c3cc(C(N)=S)c(=N)n(CCCN4CCOCC4)c3nc12	none
CC[C@@H]1Cc2[nH]c(=O)[nH]c(=O)c2[C@H](c2ccc(Cl)cc2)O1	none (no result: GPR7 antagonist, OX1R antag-1, CHO parental Ca, OX1R antag-2)
O=C(CN1CCN(S(=O)(=O)c2ccccc2)CC1)N1CCc2ccccc21	none (no result: GPR7 antagonist)
Cc1ccc(OCC(=O)Nc2ccc(N3CCN(C(=O)c4ccco4)CC3)cc2)cc1C	none
CCn1cc(S(=O)(=O)Nc2ccc(Cl)cc2F)cn1	none
Cc1cccc(C(=O)Nc2cccc3cccnc23)c1	none (no result: OX1R antag-1, CHO parental Ca, OX1R antag-2)
Cc1ccc(Nc2nc3ccc(Cl)cc3n3cnnc23)cc1F	none
CN(C(=O)c1cccc(NC(=O)Cc2cccc(NC(=O)C3CCCN(C(=O)C4CCCC4)C3)c2)c1)C1CC1 (configuration not stated)	none (no result: GPR7 antagonist, OX1R antag-1, CHO parental Ca, OX1R antag-2)
CCOC(=O)C1=C(C)c2ccccc2OC1(CC)C(=O)OCC (configuration not stated)	none (no result: GPR7 antagonist)
COc1ccc(OC(C)C(=O)Nc2ccc([N+](=O)[O-])cc2)cc1 (configuration not stated)	none
O=S(=O)(NCC1CN(S(=O)(=O)c2c(F)cccc2F)C1)c1ccc2c(c1)OCCO2	GalR3 antag 73 (no result: GPR7 antagonist) | GalR3 conf 103 | CNG parental inactive
COc1ccccc1CNC(=O)[C@H](CCSC)NC(=O)[C@@H]1Cc2ccccc2CN1	GalR3 antag 22 | GalR3 conf inactive | CNG parental inactive
